Measurements reported in ChEMBL document CHEMBL5705892, “MK-2206, an allosteric Akt inhibitor, enhances antitumor efficacy by standard chemotherapeutic agents or molecular targeted drugs in vitro and in vivo” (Mol Cancer Ther, 2010).
Calls of active or inactive are those of the source. The rule behind the calls is not given here.

Assays:
[1] = test system: SK-OV-3; experiment: Antiproliferative activity against human SK-OV-3 cells assessed as reduction in cell proliferation measured after 72 hrs by celltiter-glo assay; format: functional, cell-based; details: SK-OV-3, 72 h
Method in brief: (§1)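 Cells in RPMI 1640 with 10% heat-inactivated FBS at 37°C and 5% CO₂ were seeded at 2 to 3 × 10³ per well. […] Growth was read as cellular ATP by CellTiter-Glo.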

[2] = test system: SK-OV-3; experiment: Antitumor activity against human SK-OV-3 cells xenografted in CB17/icr SCID mouse assessed as tumor growth inhibition at 100 mg/kg, po administered 5 days per week for 2 weeks and measured twice a week during compound dosing by caliper method; format: functional, organism-based
Method in brief: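 SK-OV-3 cells were implanted s.c. into female C.B-17/ICR-scid mice, which were randomized at 0.13 cm³, n = 5. Lapatinib (water) was given at 100 mg/kg po on days 0–4 and 7–11. MK-2206 (30% Captisol) was given at 60 or 120 mg/kg po on days 0, 2, 4, 7, 9, 11. Tumor volume by calipers twice weekly.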

[3] = test system: HCC1954; experiment: Antiproliferative activity against human HCC1954 cells assessed as reduction in cell proliferation measured after 72 hrs by celltiter-glo assay; format: functional, cell-based; details: HCC1954, 72 h; method in brief: as §1
[4] = test system: HCC70; experiment: Antiproliferative activity against human HCC70 cells assessed as reduction in cell proliferation measured after 72 hrs by celltiter-glo assay; format: functional, cell-based; details: HCC70, 72 h; method in brief: as §1
[5] = test system: NCI-N87; experiment: Antiproliferative activity against human NCI-N87 cells assessed as reduction in cell proliferation measured after 72 hrs by celltiter-glo assay; format: functional, cell-based; details: NCI-N87, 72 h; method in brief: as §1
[6] = test system: HCC70; experiment: Induction of apoptosis in human HCC70 cells assessed as increase in caspase-3/7 activity at 10 umol/L measured after 48 hrs by caspase-glo 3/7 assay relative to control; format: functional; details: dose 10 µmol/L
Method in brief: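 HCC70 breast cells were treated for 48 h with MK-2206 (0, 0.03, 0.3, 3 µmol/L), with or without lapatinib (0, 1, 3, 5, 10 µmol/L). Caspase-3/7 activity was read by Caspase-Glo 3/7 luminescence and expressed as fold induction over DMSO-treated control. The experiment was run twice.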

[7] = test system: SK-BR-3; experiment: Antiproliferative activity against human SK-BR-3 cells assessed as reduction in cell proliferation measured after 72 hrs by celltiter-glo assay; format: functional, cell-based; details: SK-BR-3, 72 h; method in brief: as §1
[8] = target: RAC-alpha serine/threonine-protein kinase (Homo sapiens) (UniProt P31749); experiment: Inhibition of AKT phosphorylation at S473 residue in human HCC70 cells at 10 umol/L measured up to 24 hrs by Western blot analysis; format: cell-based; details: dose 10.0 µmol/L
Sequence of RAC-alpha serine/threonine-protein kinase (Homo sapiens) (P31749 whole entry): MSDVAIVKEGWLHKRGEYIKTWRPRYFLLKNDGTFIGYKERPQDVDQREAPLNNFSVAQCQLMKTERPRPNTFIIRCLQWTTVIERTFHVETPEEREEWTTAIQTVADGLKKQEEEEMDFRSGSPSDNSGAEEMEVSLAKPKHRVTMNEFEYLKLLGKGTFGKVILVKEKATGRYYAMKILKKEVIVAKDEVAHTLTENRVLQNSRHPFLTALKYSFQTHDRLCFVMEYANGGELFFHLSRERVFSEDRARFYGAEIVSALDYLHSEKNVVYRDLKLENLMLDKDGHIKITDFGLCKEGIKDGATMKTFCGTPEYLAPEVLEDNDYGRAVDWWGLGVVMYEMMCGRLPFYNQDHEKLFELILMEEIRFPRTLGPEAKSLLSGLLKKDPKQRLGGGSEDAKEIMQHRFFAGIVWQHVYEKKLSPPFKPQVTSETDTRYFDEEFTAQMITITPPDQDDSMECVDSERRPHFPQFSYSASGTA
Method in brief: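 HCC70 cells at ~70% confluence were exposed to 10 µmol/L lapatinib, 1 µmol/L MK-2206, or both, for 0, 3, 6, 12 or 24 h. Lysates were prepared in Triton X-100/Tris buffer (pH 7.5) with protease and phosphatase inhibitors. Immunoblots after SDS-PAGE and nitrocellulose transfer were probed for pAkt and pS6.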

[9] = test system: MDA-MB-468; experiment: Antiproliferative activity against human MDA-MB-468 cells assessed as reduction in cell proliferation measured after 72 hrs by celltiter-glo assay; format: functional, cell-based; details: MDA-MB-468, 72 h; method in brief: as §1
[10] = test system: PC-3; experiment: Antitumor activity against human PC-3 cells xenografted in CD1 nude mouse assessed as reduction in tumor volume at 5 mg/kg, iv by caliper method; format: functional, organism-based
Method in brief: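 Male CD1-nude mice received s.c. PC-3 cells and were treated from day 25 after implant, at 0.2 cm³, n = 5. Docetaxel (0.73% ethanol in saline) was given at 5 mg/kg i.v. on day 0. MK-2206 (30% Captisol) was given at 120 mg/kg po on days 1, 3, 5, 8, 10, 12. Caliper volume twice weekly.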

[11] = Toxicity in human PC-3 cells xenografted CD1 nude mouse assessed as body weight loss at 5 mg/kg, iv measured on day 15 relative to control; format: organism-based; details: in vivo, 360 h, time 15 day
Method in brief: (§2)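 Male CD1-nude mice with s.c. PC-3 tumours (50% Matrigel/50% PBS, left flank), randomized at mean 0.2 cm³, n=5/group, treated from 25 d post-implant. Body weight monitored versus vehicle-only controls.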

[12] = Toxicity in human PC-3 cells xenografted CD1 nude mouse assessed as body weight loss at 5 mg/kg, iv relative to control; format: organism-based; details: in vivo; method in brief: as §2
[13] = test system: NCI-H1299; experiment: Antiproliferative activity against human NCI-H1299 cells assessed as reduction in cell proliferation measured after 72 hrs by celltiter-glo assay; format: functional, cell-based; details: NCI-H1299, 72 h; method in brief: as §1
[14] = test system: NCI-H292; experiment: Antiproliferative activity against human NCI-H292 cells assessed as reduction in cell proliferation measured after 72 hrs by celltiter-glo assay; format: functional, cell-based; details: NCI-H292, 72 h; method in brief: as §1
[15] = Toxicity in human NCI-H292 cells xenografted CD-1 mouse assessed as death at 50 mg/kg, po administered once daily for 5 days per week for 2 weeks and measured during compound dosing; format: organism-based; details: in vivo, 336 h
Method in brief: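 NCI-H292 cells in 50% Matrigel/PBS injected s.c. into flank of female CD1-nude mice; dosing began after 2 wk at mean tumour 0.2 cm³, n = 5/group. […] Body weight and signs monitored; treatment ended day 16.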

[16] = test system: A-431; experiment: Antiproliferative activity against human A-431 cells assessed as reduction in cell proliferation measured after 72 hrs by celltiter-glo assay; format: functional, cell-based; details: A-431, 72 h; method in brief: as §1
[17] = test system: NCI-H292; experiment: Antitumor activity against human NCI-H292 cells xenografted in CD-1 mouse assessed as tumor growth suppression at 50 mg/kg, po administered once daily for 5 days per week for 2 weeks and measured twice a week during compound dosing by caliper method; format: functional, organism-based
Method in brief: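 Female CD1-nude mice carried s.c. NCI-H292 cells in Matrigel/PBS and were randomized at 0.2 cm³, n = 5. […] MK-2206 (30% Captisol) was given 2 h later at 120 mg/kg po on days 0, 2, 4, 7, 9, 11, or at 360 mg/kg on days 0 and 7. Control received vehicle. Caliper volume twice weekly.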

[18] = test system: NCI-H358; experiment: Antiproliferative activity against human NCI-H358 cells assessed as reduction in cell proliferation measured after 72 hrs by celltiter-glo assay; format: functional, cell-based; details: NCI-H358, 72 h; method in brief: as §1
[19] = test system: NCI-H23; experiment: Antiproliferative activity against human NCI-H23 cells assessed as reduction in cell proliferation measured after 72 hrs by celltiter-glo assay; format: functional, cell-based; details: NCI-H23, 72 h; method in brief: as §1
[20] = test system: NCI-H292; experiment: Induction of apoptosis in human NCI-H292 cells assessed as increase in caspase-3/7 activity up to 20 umol/L measured after 48 hrs by caspase-glo 3/7 assay; format: functional, cell-based; details: dose <= 20.0 µmol/L
Method in brief: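 Caspase-3/7 activity was measured by Caspase-Glo 3/7 and expressed as fold over DMSO vehicle control. The experiment was done twice.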

[21] = test system: Mus musculus; experiment: In vivo inhibition of EGFR in human NCI-H292 cells xenografted mouse assessed as reduction in AKT phosphorylation at S473 residue at 50 mg/kg, po administered as single dose measured after 14 hrs by Western blot analysis; format: functional, organism-based
[22] = test system: Calu-6; experiment: Antiproliferative activity against human Calu-6 cells assessed as reduction in cell proliferation measured after 72 hrs by celltiter-glo assay; format: functional, cell-based; details: Calu-6, 72 h; method in brief: as §1
[23] = test system: HCC827; experiment: Antiproliferative activity against human HCC827 cells assessed as reduction in cell proliferation measured after 72 hrs by celltiter-glo assay; format: functional, cell-based; details: HCC827, 72 h; method in brief: as §1
[24] = test system: Mus musculus; experiment: In vivo inhibition of EGFR in human NCI-H292 cells xenografted mouse assessed as reduction in ERK phosphorylation at T202/Y204 residues at 50 mg/kg, po administered as single dose measured after 14 hrs by Western blot analysis; format: functional, organism-based
[25] = target: RAC-alpha serine/threonine-protein kinase (Homo sapiens) (UniProt P31749); experiment: Induction of AKT phosphorylation at S473 residue in human UMC-11 cells at 10 umol/L measured after 4 to 24 hrs by MSD assay; format: cell-based; details: dose 10.0 µmol/L, time 4-24 hrs
[26] = target: RAC-alpha serine/threonine-protein kinase (Homo sapiens) (UniProt P31749); experiment: Induction of AKT phosphorylation at S473 residue in human NCI-H1993 cells at 28 nmol/L measured after 8 hrs by MSD assay; format: cell-based; details: filed as activator
Method in brief: (§3)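 Lung cancer cells were seeded at 5 × 10⁴ per well, and carboplatin or gemcitabine was added 24 h after plating. Phospho-Akt induction was then measured.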

[27] = target: RAC-alpha serine/threonine-protein kinase (Homo sapiens) (UniProt P31749); experiment: Induction of AKT phosphorylation at S473 residue in human NCI-H1703 cells at 0.7 nmol/L measured after 8 hrs by MSD assay; format: cell-based; details: filed as activator; method in brief: as §3
[28] = Toxicity in human NCI-H460 cells xenografted CD1 nude mouse assessed as body weight loss at 100 mg/kg, iv administered once a week for 2 weeks measured during compound dosing relative to control; format: organism-based; details: in vivo, 336 h
Method in brief: (§4)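 Mice with s.c. NCI-H460 xenografts (50% Matrigel/50% PBS, left flank), randomized at mean 0.2 cm³, n=5/group, treatment started 8 d after implant. Gemcitabine 100 mg/kg i.v. in saline on days 0 and 7; vehicle-only controls. Body weight and physical signs monitored throughout.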

[29] = target: RAC-alpha serine/threonine-protein kinase (Homo sapiens) (UniProt P31749); experiment: Induction of AKT phosphorylation at S473 residue in human NCI-H661 cells at 10 nmol/L measured after 8 hrs by MSD assay; format: cell-based; details: filed as activator; method in brief: as §3
[30] = target: RAC-alpha serine/threonine-protein kinase (Homo sapiens) (UniProt P31749); experiment: Induction of AKT phosphorylation at S473 residue in human NCI-H460 cells at 5 nmol/L measured after 8 hrs by MSD assay; format: cell-based; details: filed as activator; method in brief: as §3
[31] = target: RAC-alpha serine/threonine-protein kinase (Homo sapiens) (UniProt P31749); experiment: Induction of AKT phosphorylation at S473 residue in human NCI-H441cells at 5 nmol/L measured after 4 to 24 hrs by MSD assay; format: cell-based; details: NCI-H441, time 4-24 hrs; method in brief: as §3
[32] = Toxicity in human NCI-H460 cells xenografted CD1 nude mouse assessed as body weight loss at 100 mg/kg, iv administered once a week for 2 weeks measured on day 14 to 16; format: organism-based; details: in vivo, 336 h, time 14-16 day; method in brief: as §4

CS(=O)(=O)CCNCc1ccc(-c2ccc3ncnc(Nc4ccc(OCc5cccc(F)c5)c(Cl)c4)c3c2)o1 [LAPATINIB]
IC50 [1]: > 10 µM | TGI [2]: Active | IC50 [3]: 5.5 µM | IC50 [4]: 3.2 µM | IC50 [5]: 0.04 µM | fold change (FC) [6]: ~2 | IC50 [7]: 0.03 µM | inhibition [8]: inactive | IC50 [9]: 4.5 µM

CC(=O)O[C@@]12CO[C@@H]1C[C@H](O)[C@@]1(C)C(=O)[C@H](O)C3=C(C)[C@@H](OC(=O)[C@H](O)[C@@H](NC(=O)OC(C)(C)C)c4ccccc4)C[C@@](O)([C@@H](OC(=O)c4ccccc4)[C@H]21)C3(C)C [DOCETAXEL ANHYDROUS]
Activity [10]: Active | Activity [11]: Non-Toxic | Activity [12]: 4%

C#Cc1cccc(Nc2ncnc3cc(OCCOC)c(OCCOC)cc23)c1 [ERLOTINIB]
IC50 [13]: 21.1 µM | IC50 [14]: 0.5 µM | Activity [15]: Non-Toxic | IC50 [16]: 1.9 µM | Activity [17]: Active | IC50 [18]: 4.4 µM | IC50 [19]: 10.6 µM | Activity [20]: inactive | inhibition [21]: inactive | IC50 [22]: 35.6 µM | IC50 [23]: 0.02 µM | inhibition [24]: Active

Nc1ccn([C@@H]2O[C@H](CO)[C@@H](O)C2(F)F)c(=O)n1 [GEMCITABINE]
Activity [25]: inactive | Activity [26]: Active | Activity [27]: Active | Activity [28]: 7% | Activity [29]: Active | Activity [30]: Active | Activity [31]: inactive | Activity [32]: Non-Toxic
